Bioassay records as filed in PubChem.
In the library only some 2% were active in any assay of this set; here they are far more common.
NSD2 inh: blocks human histone methyltransferase NSD2; 0.54% of 310,000 active; inhibition, % at 12.5 µM; NSD2 peptide methylation, AlphaScreen, 120 min; O96028; in the data active means inhibition above about 50%
SR-BI uptake up: SR-BI HDL lipid transfer activation; CHO ldlA[mSR-BI] cells, DiI-HDL uptake fluorescence, 3 h; 100 = double the neutral-control signal; activation, % at 12.5 µM; 0.096% of 320,000 active; AID 504775;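 active means mean replicate activation of at least 60% and every replicate at or above 60%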
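Material: SR-BI-overexpressing, LDLR-lacking CHO cells; schedule: compound exposure 3 h, 37 °C; reagent: DiI-labelled HDL at 10 µg/mL final; technique: bottom-read fluorescence, 550/595 nm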
Xi reactivation: reactivates the inactive X chromosome in mouse fibroblasts. XiGFP mouse fibroblasts, % GFP-positive cells imaging, 3 d; cells co-treated with 5-aza-dC sensitizer; scaled so ellipticine positive control = 100%. activation, % at 7.58 µM. 0.055% of 360,000 active. AID 743238;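 active means mean normalized replicate activation at least 10% and every replicate at or above 10%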
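assay system = SV40-immortalized XiGFP fibroblast cells, line 68-5-11 | buffer or medium = DMEM plus 5-aza-dC sensitizer | doses = single-point pinned compound dosing | times = 3-day compound exposure, then 15 min fixation at room temperature | benchmarks = positive control ellipticine, 6 µM final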
ARNT-TACC3 inh: disruptors of human ARNT/TACC3 interaction; 0.66% of 390,000 active; AlphaScreen His-ARNT PAS-B/GST-TACC3 binding, luminescence; TACC3 fragment carries E629A point mutation; inhibition, % at 9.99 µM; Q9Y6A5;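 active means mean inhibition of replicates at least 50% and at least half of replicates each reaching 50%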
sPLA2-III inh: Blocks human group III sPLA2 activity | Q9NZ20 | QFRET BODIPY PC-A2 liposome hydrolysis, fluorescence | inhibition, % at 12.2 µM | 0.56% of 370,000 active | AID 743126;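 active means inhibition above mean plus 3 SD of compounds lying within the high and low control bounds, cut at about 19% in these data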
SR-BI HDL uptake: mouse SR-BI HDL lipid transfer inhibition; Q61009; AID 488896; 0.96% of 320,000 active; ldlA[mSR-BI] CHO cells, DiI-HDL uptake fluorescence, 3 h; inhibition, % at 12.5 µM;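 active means mean replicate inhibition of at least 70% and a set share of replicates each scoring 70 or more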
Target sequence (Q61009 whole entry, looked up): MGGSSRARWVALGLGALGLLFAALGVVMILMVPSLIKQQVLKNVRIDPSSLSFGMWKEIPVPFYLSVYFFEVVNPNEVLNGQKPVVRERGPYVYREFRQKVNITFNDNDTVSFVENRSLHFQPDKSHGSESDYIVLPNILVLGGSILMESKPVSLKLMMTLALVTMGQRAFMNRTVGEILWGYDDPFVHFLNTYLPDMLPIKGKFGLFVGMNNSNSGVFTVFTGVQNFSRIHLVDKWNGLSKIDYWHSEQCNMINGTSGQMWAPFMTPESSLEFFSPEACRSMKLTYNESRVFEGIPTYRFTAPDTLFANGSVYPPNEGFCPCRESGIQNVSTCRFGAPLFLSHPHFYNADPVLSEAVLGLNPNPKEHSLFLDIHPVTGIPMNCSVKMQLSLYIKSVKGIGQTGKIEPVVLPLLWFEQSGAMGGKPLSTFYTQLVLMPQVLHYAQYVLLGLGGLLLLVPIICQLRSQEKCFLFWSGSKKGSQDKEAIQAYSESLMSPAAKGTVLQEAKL
Large screens that a line does not name were inactive.

Cc1cc(C)cc(C(=O)NCC(=O)N2CCC3(CC2)NCCc2[nH]cnc23)c1	none
CC1=[N+](C)c2ccc3ccccc3c2C1(C)C	SR-BI uptake up 223
COc1ccc2nc(N=Nc3c(O)ccc4ccccc34)sc2c1	none (no result: SR-BI uptake up, Xi reactivation, ARNT-TACC3 inh, sPLA2-III inh, SR-BI HDL uptake)
CCOc1ccc(NC(=O)CN(C)C(=O)c2ccc3c(c2)C(=O)N(CCC(C)C)C3=O)cc1OCC	SR-BI HDL uptake 78
O=C(N/N=C/c1cc([N+](=O)[O-])ccc1N1CCCCCC1)c1ccccn1	SR-BI HDL uptake 80
CCOC(=O)c1c(C)[nH]c(C)c1C(=O)CSc1nc2ccccc2[nH]1	none
CC(=NCCCn1ccnc1)C1=C(O)c2ccccc2C1=O	SR-BI uptake up 61 (no result: Xi reactivation)
COc1cc(-c2ccc3sc(-c4ccsc4)c(C#CCO)c3c2)cc(OC)c1OC	none (no result: NSD2 inh)
N#Cc1sc2nc(-c3cccs3)cc(-c3ccc(Cl)cc3)c2c1N	none (no result: Xi reactivation)
Cc1ccsc1C1Nc2ccccc2-c2nc3ccccc3n21 (centres undefined)	Xi reactivation 30
O=S(=O)(c1ccc(Br)cc1)c1nc(-c2ccco2)oc1NCCCn1ccnc1	ARNT-TACC3 inh 64
CCCn1c(C)cc(/C=C(\C#N)C(=O)O)c1C	none
COc1ccc(C(=O)NC(=S)NNC(=O)c2cnccn2)cc1OC	ARNT-TACC3 inh 63
CCc1ccc(OCC(=O)NNC(=O)c2cc(S(=O)(=O)N3CCOCC3)ccc2N2CCCC2)cc1	none
CCn1nc(C)c(/C=N/NC(=O)c2ccc3c(c2)c(C)c(C)n3Cc2ccccc2)c1C	SR-BI HDL uptake 79 (no result: Xi reactivation)
Cn1c(SCC(=O)Nc2ccc(Cl)cn2)nnc1C1CC1	none
CC1(C)CC(NC(=O)c2ccc(Cl)c(S(=O)(=O)N(Cc3ccccc3)c3ccccc3)c2)CC(C)(C)N1	SR-BI uptake up 97 (no result: ARNT-TACC3 inh)
CCCCc1c(O)nc(SCC(=O)c2ccccc2)[nH]c1=O	SR-BI uptake up 71 (no result: Xi reactivation)
C[C@H](CO)N1C[C@H](C)[C@@H](CN(C)CC2CC2)OCCCC[C@H](C)Oc2ccc(NC(=O)NC3CCCCC3)cc2C1=O	none (no result: NSD2 inh, SR-BI uptake up, ARNT-TACC3 inh, sPLA2-III inh, SR-BI HDL uptake)
COc1ccc(C(=O)Nc2oc(-c3ccccc3)c(-c3ccccc3)c2C#N)cc1OC	SR-BI HDL uptake 82 (no result: Xi reactivation)
O=C(Nc1nnc2n1CCS2)c1ccc(Br)o1	ARNT-TACC3 inh 46
COc1cccc(CC(=O)NNC(=O)CN(C)S(=O)(=O)c2ccc(C)cc2)c1	none (no result: ARNT-TACC3 inh)
Cc1ccc(-n2nc(C)cc2NC(=O)c2ccc(C)s2)cc1	SR-BI HDL uptake 87 (no result: Xi reactivation)
O=C1CN(C(=O)COC(=O)c2cccs2)c2ccccc2N1	none
COc1ccc(C2NC(=S)NC3=C2N2CCC3CC2)cc1 (centres undefined)	ARNT-TACC3 inh active (no result: SR-BI uptake up, SR-BI HDL uptake)
Cc1cccc(Cl)c1NC(=O)NCCCN1CCCCC1C (centres undefined)	none (no result: SR-BI uptake up, ARNT-TACC3 inh, SR-BI HDL uptake)
COc1cc(/C=C2\SC(c3ccc(C)cc3)=NC2=O)cc(OC)c1O	none (no result: Xi reactivation)
C[C@@H]1CN([C@H](C)CO)S(=O)(=O)c2ccc(-c3cncnc3)cc2O[C@H]1CN(C)Cc1cccnc1	none (no result: NSD2 inh, SR-BI uptake up, sPLA2-III inh, SR-BI HDL uptake)
CCCC(=O)O/N=C(\c1ccccc1)c1ccncc1	none
N=C1/C(=C/c2ccc(Br)o2)C(=O)N=C2SC(CC(=O)N3CCCC3)=NN12	none (no result: SR-BI uptake up, SR-BI HDL uptake)
CCCc1cc(C(=O)OC)c2ccccc2n1	SR-BI uptake up 77 (no result: Xi reactivation)
CSCCC1NC(=O)C(C(C)=NNC(N)=O)=C1O (centres undefined)	ARNT-TACC3 inh 74
COc1ccc(NCc2ccc([N+](=O)[O-])s2)cc1	none
CCS(=O)(=O)Nc1ccc2c(c1)C(=O)N(C)C[C@@H](OC)[C@@H](C)CN(CC1CCCC1)[C@@H](C)CO2	none (no result: NSD2 inh, SR-BI uptake up, sPLA2-III inh, SR-BI HDL uptake)
O=C(Nc1ccccc1)c1ccc(Nc2c([N+](=O)[O-])cc([N+](=O)[O-])c3ccccc23)cc1	SR-BI HDL uptake 88
CC(=O)c1cccc(Nc2nc(-c3sc(C)nc3C)cs2)c1	SR-BI HDL uptake 71
CCOc1ccccc1-c1c2cc(O)c(=O)cc-2oc2cc(O)c(O)cc12	SR-BI HDL uptake 73 (no result: NSD2 inh, Xi reactivation, sPLA2-III inh)
COc1cc(OC)cc(C(=O)NC(=S)NNC(=O)c2cnccn2)c1	ARNT-TACC3 inh 66
CCN(CC)c1ccc(C(=O)NNC(=O)CCNC(=O)c2ccccc2)cc1	none
Cc1ccc2nc(NNC(=O)c3ccc(S(=O)(=O)N4CCc5ccccc5C4)cc3)sc2c1	sPLA2-III inh 33, SR-BI HDL uptake 119 (no result: NSD2 inh)
COC(=O)c1cc(Cl)nc2ccccc12	none
Cc1cccc(Nc2nc(-c3sc(C)nc3C)cs2)c1	SR-BI HDL uptake 85
Cc1ccc(C)c(NC(=O)CCC(=O)N/N=C/c2cc([N+](=O)[O-])ccc2O)c1	ARNT-TACC3 inh 49
Oc1c(Br)cc(Br)cc1/C=N/NC(=S)N[C@H]1CC2C=CC1C2 (some centres undefined)	sPLA2-III inh 45, SR-BI HDL uptake 78
O=C(CSc1ccc2nnc(-c3ccccn3)n2n1)Nc1ccccc1C(F)(F)F	ARNT-TACC3 inh 52 (no result: SR-BI uptake up)
O=C(NC1CCCC1)c1cccc2c1C(=O)c1ccc(/C=C/c3ccccc3)cc1S2(=O)=O	Xi reactivation 14 (no result: NSD2 inh)
COc1ccc(Cl)cc1NC(=O)CN1CCN(S(=O)(=O)c2ccc(F)cc2)CC1	none (no result: SR-BI uptake up, SR-BI HDL uptake)
CC(C)Oc1ccc(C(=O)Nc2cccc(S(=O)(=O)N3CCCC3)c2)cc1	none
Oc1ccccc1-c1cc(-c2ccc3c(c2)OCCO3)n[nH]1	SR-BI HDL uptake 78 (no result: Xi reactivation)
CCOc1ccccc1NC(=O)N1CCCC1C(=O)NCc1cccs1 (centres undefined)	none
O=c1[nH]c(Cc2cccs2)nc2ccccc12	none (no result: Xi reactivation)
Cc1ccccc1NS(=O)(=O)c1ccc(C(=O)NNC(=O)c2ccccc2O)cc1	SR-BI HDL uptake 84
O=C(Cc1ccccc1)NNC(=O)c1cccs1	none (no result: Xi reactivation)
O=C(Nc1ccccc1Cl)c1c(F)c(F)c(F)c(F)c1F	none (no result: Xi reactivation)
CN(C)C(CNC(=O)c1cc(S(=O)(=O)N(C)c2ccccc2)ccc1Cl)c1ccccc1 (centres undefined)	none
CCNC(=O)c1cc2c(c(-c3cccc(-c4cccc(OC)c4)c3)n1)[C@@H](CCO)N([S@](=O)C(C)(C)C)C2	none (no result: NSD2 inh, SR-BI uptake up, sPLA2-III inh, SR-BI HDL uptake)
CCc1cccc(C)c1NC(=O)CSc1nc2ccc(N3C(=O)c4ccccc4C3=O)cc2s1	none (no result: Xi reactivation, ARNT-TACC3 inh)
O=C(COC(=O)c1ccc2ncsc2c1)Nc1ccccc1Br	none (no result: ARNT-TACC3 inh)
Cc1cccc2sc(NC(=O)c3cc(S(=O)(=O)N(C)C)ccc3N3CCCC3)nc12	SR-BI HDL uptake 76
COc1ccc(-c2cc(=O)oc3c(C)c(OC(C)C(=O)NCc4ccccn4)ccc23)cc1 (centres undefined)	SR-BI HDL uptake 77 (no result: NSD2 inh, Xi reactivation)
